System: U2OS
Test: Multiplex assay against U2OS
Type: toxicity, cell-based
Settings: human
How it was run: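 Live cells were stained at seeding with Hoechst33342, BioTracker Green Microtubule Cytoskeleton Dye, MitoTracker Red and Annexin V Alexa Fluor 680. Following compound addition, they were imaged on a CQ1 microscope at 37°C and 5% CO2 and gated by CellPathfinder machine learning into Hoechst high-intensity objects or normal cells, with normal cells split into healthy, pyknosed or fragmented nuclei and pyknosed cells into mitotic or apoptotic. Tubulin, mitochondrial-mass and membrane-permeability phenotypes are per cents of healthy-nucleus cells.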

[1] = 12 h, 1 µM, compound concentration 1 uM, replicate 1
[2] = 12 h, 1 µM, compound concentration 1 uM, replicate 2
[3] = 12 h, 10 µM, compound concentration 10 uM, replicate 1
[4] = 12 h, 10 µM, compound concentration 10 uM, replicate 2
[5] = 24 h, 1 µM, compound concentration 1 uM, replicate 1
[6] = 24 h, 1 µM, compound concentration 1 uM, replicate 2
[7] = 24 h, 10 µM, compound concentration 10 uM, replicate 1
[8] = 24 h, 10 µM, compound concentration 10 uM, replicate 2
[9] = 48 h, 1 µM, compound concentration 1 uM, replicate 1
[10] = 48 h, 1 µM, compound concentration 1 uM, replicate 2
[11] = 48 h, 10 µM, compound concentration 10 uM, replicate 1
[12] = 48 h, 10 µM, compound concentration 10 uM, replicate 2

## Cc1cc(C)cc(-c2cnc3cc(Cl)c(-c4cccc(O)c4)cc3c2OCCCN)c1
[1]
  Population Apoptotic (%): 36%
  Population Fragmented Nuclei (%): 11%
  Population Healthy Nuclei (%): 75%
  Population Hoechst High Intensity Objects (%): 6%
  Population Membrane Permeable-Phenotype (%): 5%
  Population Mitochondria Different-Phenotype (%): 76%
  Population Mitotic Cells (%): 64%
  Population Normal (%): 93%
  Population Pyknosed Nuclei (%): 12%
  Population Tubulin-Different-Phenotype (%): 88%
  Total Cell Count: 132
[2]
  Population Apoptotic (%): 44%
  Population Healthy Nuclei (%): 72%
  Population Hoechst High Intensity Objects (%): 10%
  Population Membrane Permeable-Phenotype (%): 2%
  Population Mitochondria Different-Phenotype (%): 82%
  Population Mitotic Cells (%): 55%
  Population Normal (%): 90%
  Population Pyknosed Nuclei (%): 16%
  Population Tubulin-Different-Phenotype (%): 56%
  Total Cell Count: 68
[3]
  Population Apoptotic (%): 90%
  Population Fragmented Nuclei (%): 33%
  Population Healthy Nuclei (%): 1%
  Population Hoechst High Intensity Objects (%): 14%
  Population Membrane Permeable-Phenotype (%): 50%
  Population Mitochondria Different-Phenotype (%): 50%
  Population Mitotic Cells (%): 9%
  Population Normal (%): 85%
  Population Pyknosed Nuclei (%): 64%
  Population Tubulin-Different-Phenotype (%): 50%
  Total Cell Count: 207
[4]
  Population Apoptotic (%): 70%
  Population Fragmented Nuclei (%): 16%
  Population Healthy Nuclei (%): 32%
  Population Hoechst High Intensity Objects (%): 8%
  Population Membrane Permeable-Phenotype (%): 90%
  Population Mitochondria Different-Phenotype (%): 95%
  Population Mitotic Cells (%): 29%
  Population Normal (%): 91%
  Population Pyknosed Nuclei (%): 50%
  Population Tubulin-Different-Phenotype (%): 100%
  Total Cell Count: 60
[5]
  Population Apoptotic (%): 35%
  Population Fragmented Nuclei (%): 7%
  Population Healthy Nuclei (%): 77%
  Population Hoechst High Intensity Objects (%): 5%
  Population Membrane Permeable-Phenotype (%): 6%
  Population Mitochondria Different-Phenotype (%): 75%
  Population Mitotic Cells (%): 64%
  Population Normal (%): 94%
  Population Pyknosed Nuclei (%): 14%
  Population Tubulin-Different-Phenotype (%): 68%
  Total Cell Count: 131
[6]
  Population Apoptotic (%): 62%
  Population Fragmented Nuclei (%): 11%
  Population Healthy Nuclei (%): 75%
  Population Hoechst High Intensity Objects (%): 3%
  Population Membrane Permeable-Phenotype (%): 2%
  Population Mitochondria Different-Phenotype (%): 78%
  Population Mitotic Cells (%): 37%
  Population Normal (%): 96%
  Population Pyknosed Nuclei (%): 13%
  Population Tubulin-Different-Phenotype (%): 28%
  Total Cell Count: 66
[7]
  Population Apoptotic (%): 86%
  Population Fragmented Nuclei (%): 33%
  Population Healthy Nuclei (%): 2%
  Population Hoechst High Intensity Objects (%): 15%
  Population Membrane Permeable-Phenotype (%): 66%
  Population Mitochondria Different-Phenotype (%): 66%
  Population Mitotic Cells (%): 13%
  Population Normal (%): 84%
  Population Pyknosed Nuclei (%): 63%
  Population Tubulin-Different-Phenotype (%): 66%
  Total Cell Count: 200
[8]
  Population Apoptotic (%): 93%
  Population Fragmented Nuclei (%): 24%
  Population Healthy Nuclei (%): 3%
  Population Hoechst High Intensity Objects (%): 7%
  Population Membrane Permeable-Phenotype (%): 50%
  Population Mitochondria Different-Phenotype (%): 50%
  Population Mitotic Cells (%): 6%
  Population Normal (%): 92%
  Population Pyknosed Nuclei (%): 72%
  Population Tubulin-Different-Phenotype (%): 50%
  Total Cell Count: 63
[9]
  Population Apoptotic (%): 48%
  Population Fragmented Nuclei (%): 8%
  Population Healthy Nuclei (%): 75%
  Population Hoechst High Intensity Objects (%): 1%
  Population Membrane Permeable-Phenotype (%): 3%
  Population Mitochondria Different-Phenotype (%): 47%
  Population Mitotic Cells (%): 51%
  Population Normal (%): 98%
  Population Pyknosed Nuclei (%): 15%
  Population Tubulin-Different-Phenotype (%): 32%
  Total Cell Count: 127
[10]
  Population Apoptotic (%): 54%
  Population Fragmented Nuclei (%): 11%
  Population Healthy Nuclei (%): 73%
  Population Hoechst High Intensity Objects (%): 5%
  Population Membrane Permeable-Phenotype (%): 5%
  Population Mitochondria Different-Phenotype (%): 41%
  Population Mitotic Cells (%): 45%
  Population Normal (%): 95%
  Population Pyknosed Nuclei (%): 14%
  Population Tubulin-Different-Phenotype (%): 16%
  Total Cell Count: 73
[11]
  Population Apoptotic (%): 83%
  Population Fragmented Nuclei (%): 30%
  Population Healthy Nuclei (%): 3%
  Population Hoechst High Intensity Objects (%): 20%
  Population Membrane Permeable-Phenotype (%): 75%
  Population Mitochondria Different-Phenotype (%): 75%
  Population Mitotic Cells (%): 16%
  Population Normal (%): 79%
  Population Pyknosed Nuclei (%): 65%
  Population Tubulin-Different-Phenotype (%): 75%
  Total Cell Count: 270
[12]
  Population Apoptotic (%): 96%
  Population Fragmented Nuclei (%): 33%
  Population Healthy Nuclei (%): 12%
  Population Hoechst High Intensity Objects (%): 17%
  Population Membrane Permeable-Phenotype (%): 100%
  Population Mitochondria Different-Phenotype (%): 100%
  Population Mitotic Cells (%): 3%
  Population Normal (%): 82%
  Population Pyknosed Nuclei (%): 54%
  Population Tubulin-Different-Phenotype (%): 100%
  Total Cell Count: 80
